Experimental data from ChEMBL document CHEMBL3259584, “Antiproliferative novel isoxazoles: modeling, virtual screening, synthesis, and bioactivity evaluation” (Eur J Med Chem, 2014).

What was measured:
MCF7 = assay: Antiproliferative activity against human MCF7 cells after 5 days by coulter counter analysis; type: functional, cell-based; conditions: MCF7, 120 h
Procedure, shortened: (§1)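 Mouse brain endothelial cells (MBEC), HeLa and MCF-7 were maintained in DMEM with 10 mM Hepes and 10% FBS. Cells were seeded at 10,000 cells per cm2. After 16 h the medium was replaced with fresh medium containing 5-fold serial dilutions of compound. On day 5 cells were trypsinized and counted electronically. IC50 was taken as the concentration halving cell number relative to untreated control counts.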

[1] = Antiproliferative activity against human HMEC1 cells after 5 days by coulter counter analysis; type: cell-based; conditions: HMEC-1, 120 h
Procedure, shortened: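 HMEC-1 human microvascular endothelial cells were grown in EGM-2 MV endothelial medium and plated at 10,000 cells per cm2. After 16 h they received fresh medium with 5-fold dilutions of compound. On day 5 cells were trypsinized and counted with a Coulter counter. IC50 was the concentration reducing cell count by 50% relative to control cultures.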

[2] = Antiproliferative activity against MBEC after 5 days by coulter counter analysis; design: species or system Mus musculus; procedure, shortened: as §1
HeLa = assay: Antiproliferative activity against human HeLa cells after 5 days by coulter counter analysis; type: functional, cell-based; conditions: 120 h; procedure, shortened: as §1

| Structure (SMILES) | IC50 (MCF7) [µM] | IC50 [1] [µM] | IC50 [2] [µM] | IC50 (HeLa) [µM] |
| --- | --- | --- | --- | --- |
| Oc1ccc2c(c1)CCc1c(-c3ccc(F)cc3)noc1-2 | > 100 | 46 | 38 | > 100 |
| Oc1ccc(-c2noc3c2CCc2cc(O)c(O)cc2-3)cc1O | 2.1 | 4.2 | 10 | 9.1 |
| COc1ccc2c(c1)CCc1c(-c3ccc(OC)c(OC)c3)noc1-2 | > 100 | > 100 | > 100 | > 100 |
| COc1ccc(-c2noc3c2CCc2cc(OC)c(OC)cc2-3)cc1OC | 0.36 | 0.56 | 1.1 | 0.59 |
| Cc1c(-c2ccc(O)cc2)noc1-c1ccc(O)cc1 | 48 | 47 | 19 | 15 |
| COc1ccc(-c2cc(-c3ccc([N+](=O)[O-])cc3)on2)cc1 | > 100 | > 100 | > 100 | > 100 |
| CCc1c(-c2ccc(O)cc2)noc1-c1ccc(O)cc1 | 9.8 | 9.7 | 13 | 16 |
| COc1ccc(-c2noc(-c3ccc(OC)cc3)c2C)cc1 | > 100 | > 100 | > 100 | > 100 |
| COc1ccc(-c2cc(-c3ccc(OC)cc3)on2)cc1 | > 100 | > 100 | > 100 | > 100 |
| CCc1c(-c2ccc(OC)cc2)noc1-c1ccc(OC)cc1 | > 100 | > 100 | > 100 | > 100 |
| COc1ccc2c(c1)CCc1c(-c3ccc(SC(F)(F)F)cc3)noc1-2 | > 100 | > 100 | > 100 | > 100 |
| O=[N+]([O-])c1ccc(-c2cc(-c3ccc(O)cc3)no2)cc1 | 53 | 27 | 42 | 57 |
| Oc1ccc(-c2noc3c2CCc2cc(O)c(O)cc2-3)cc1 | 2.1 | 7.4 | 6.8 | 10 |
| Oc1ccc(-c2cc(-c3ccc(O)cc3)on2)cc1 | 5.2 | 6.3 | 2.5 | 6 |
| Oc1ccc2c(c1)CCc1c(-c3ccc(O)c(O)c3)noc1-2 | 0.72 | 0.42 | 0.96 | 0.97 |
| COc1ccc(-c2noc3c2CCc2cc(OC)ccc2-3)cc1 | > 100 | > 100 | > 100 | > 100 |
| COc1ccc(-c2noc3c2CCc2cc(OC)c(OC)cc2-3)cc1 | > 100 | > 100 | > 100 | > 100 |
| Oc1ccc(-c2noc3c2CCc2cc(O)ccc2-3)cc1 | 3.1 | 6.7 | 4.6 | 3.3 |
| COc1ccc2c(c1)CCc1c(-c3ccc(F)cc3)noc1-2 | > 100 | > 100 | > 100 | 34 |
| Oc1ccc2c(c1)CCc1c(-c3ccc(SC(F)(F)F)cc3)noc1-2 | 81 | 65 | 67 | 55 |
